Measurements as given in ChEMBL document CHEMBL5058577, “EUbOPEN Chemogenomics Library 2 (Multiplex)” (2022).

Tested on: HEK-293T
Assay: Multiplex assay against HEK293T
Format: toxicity, cell-based
Conditions: human
Procedure, shortened: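 Cells stained live at seeding with Hoechst33342, BioTracker Green Microtubule Cytoskeleton Dye, MitoTracker Red and Annexin V Alexa Fluor 680 were imaged on a CQ1 microscope at 37°C and 5% CO2 after compound addition. Their classification by CellPathfinder machine-learning gating ran from Hoechst high-intensity objects versus normal cells, to healthy, pyknosed or fragmented nuclei among normal cells, to mitotic or apoptotic among pyknosed cells. Tubulin, mitochondrial-mass and membrane-permeability phenotypes are per cents of healthy-nucleus cells.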

[1] = 12 h, 1 µM, compound concentration 1 uM, replicate 1
[2] = 12 h, 1 µM, compound concentration 1 uM, replicate 2
[3] = 12 h, 10 µM, compound concentration 10 uM, replicate 1
[4] = 12 h, 10 µM, compound concentration 10 uM, replicate 2
[5] = 24 h, 1 µM, compound concentration 1 uM, replicate 1
[6] = 24 h, 1 µM, compound concentration 1 uM, replicate 2
[7] = 24 h, 10 µM, compound concentration 10 uM, replicate 1
[8] = 24 h, 10 µM, compound concentration 10 uM, replicate 2
[9] = 48 h, 1 µM, compound concentration 1 uM, replicate 1
[10] = 48 h, 1 µM, compound concentration 1 uM, replicate 2
[11] = 48 h, 10 µM, compound concentration 10 uM, replicate 1
[12] = 48 h, 10 µM, compound concentration 10 uM, replicate 2

CN1CCN(c2cc(-c3ccccc3)nc(N)n2)CC1
Population Apoptotic (%) [1]: 40%
Population Fragmented Nuclei (%) [1]: 8%
Population Healthy Nuclei (%) [1]: 79%
Population Hoechst High Intensity Objects (%) [1]: 6%
Population Membrane Permeable-Phenotype (%) [1]: 0%
Population Mitochondria Different-Phenotype (%) [1]: 35%
Population Mitotic Cells (%) [1]: 60%
Population Normal (%) [1]: 93%
Population Pyknosed Nuclei (%) [1]: 11%
Population Tubulin-Different-Phenotype (%) [1]: 21%
Total Cell Count [1]: 383
Population Apoptotic (%) [2]: 34%
Population Fragmented Nuclei (%) [2]: 5%
Population Healthy Nuclei (%) [2]: 84%
Population Mitochondria Different-Phenotype (%) [2]: 48%
Population Mitotic Cells (%) [2]: 65%
Population Pyknosed Nuclei (%) [2]: 10%
Population Tubulin-Different-Phenotype (%) [2]: 16%
Total Cell Count [2]: 354
Population Apoptotic (%) [3]: 23%
Population Fragmented Nuclei (%) [3]: 7%
Population Healthy Nuclei (%) [3]: 82%
Population Hoechst High Intensity Objects (%) [3]: 7%
Population Membrane Permeable-Phenotype (%) [3]: 0%
Population Mitochondria Different-Phenotype (%) [3]: 46%
Population Mitotic Cells (%) [3]: 76%
Population Normal (%) [3]: 92%
Population Pyknosed Nuclei (%) [3]: 9%
Population Tubulin-Different-Phenotype (%) [3]: 30%
Total Cell Count [3]: 416
Population Apoptotic (%) [4]: 36%
Population Fragmented Nuclei (%) [4]: 6%
Population Healthy Nuclei (%) [4]: 81%
Population Hoechst High Intensity Objects (%) [4]: 10%
Population Mitochondria Different-Phenotype (%) [4]: 63%
Population Mitotic Cells (%) [4]: 63%
Population Normal (%) [4]: 89%
Population Pyknosed Nuclei (%) [4]: 12%
Population Tubulin-Different-Phenotype (%) [4]: 20%
Total Cell Count [4]: 296
Population Apoptotic (%) [5]: 20%
Population Fragmented Nuclei (%) [5]: 9%
Population Healthy Nuclei (%) [5]: 79%
Population Hoechst High Intensity Objects (%) [5]: 4%
Population Membrane Permeable-Phenotype (%) [5]: 1%
Population Mitochondria Different-Phenotype (%) [5]: 16%
Population Mitotic Cells (%) [5]: 79%
Population Normal (%) [5]: 95%
Population Pyknosed Nuclei (%) [5]: 11%
Population Tubulin-Different-Phenotype (%) [5]: 12%
Total Cell Count [5]: 488
Population Apoptotic (%) [6]: 36%
Population Healthy Nuclei (%) [6]: 82%
Population Mitochondria Different-Phenotype (%) [6]: 24%
Population Mitotic Cells (%) [6]: 63%
Population Pyknosed Nuclei (%) [6]: 8%
Population Tubulin-Different-Phenotype (%) [6]: 8%
Total Cell Count [6]: 480
Population Apoptotic (%) [7]: 44%
Population Fragmented Nuclei (%) [7]: 13%
Population Healthy Nuclei (%) [7]: 75%
Population Hoechst High Intensity Objects (%) [7]: 6%
Population Membrane Permeable-Phenotype (%) [7]: 0%
Population Mitochondria Different-Phenotype (%) [7]: 32%
Population Mitotic Cells (%) [7]: 55%
Population Normal (%) [7]: 93%
Population Pyknosed Nuclei (%) [7]: 11%
Population Tubulin-Different-Phenotype (%) [7]: 19%
Total Cell Count [7]: 577
Population Apoptotic (%) [8]: 34%
Population Fragmented Nuclei (%) [8]: 9%
Population Healthy Nuclei (%) [8]: 79%
Population Hoechst High Intensity Objects (%) [8]: 9%
Population Mitochondria Different-Phenotype (%) [8]: 50%
Population Mitotic Cells (%) [8]: 65%
Population Normal (%) [8]: 90%
Population Tubulin-Different-Phenotype (%) [8]: 17%
Total Cell Count [8]: 378
Population Apoptotic (%) [9]: 23%
Population Fragmented Nuclei (%) [9]: 13%
Population Healthy Nuclei (%) [9]: 78%
Population Hoechst High Intensity Objects (%) [9]: 1%
Population Membrane Permeable-Phenotype (%) [9]: 1%
Population Mitochondria Different-Phenotype (%) [9]: 12%
Population Mitotic Cells (%) [9]: 76%
Population Normal (%) [9]: 98%
Population Pyknosed Nuclei (%) [9]: 7%
Population Tubulin-Different-Phenotype (%) [9]: 12%
Total Cell Count [9]: 745
Population Apoptotic (%) [10]: 14%
Population Healthy Nuclei (%) [10]: 80%
Population Hoechst High Intensity Objects (%) [10]: 2%
Population Membrane Permeable-Phenotype (%) [10]: 0%
Population Mitochondria Different-Phenotype (%) [10]: 14%
Population Mitotic Cells (%) [10]: 85%
Population Normal (%) [10]: 97%
Population Pyknosed Nuclei (%) [10]: 6%
Population Tubulin-Different-Phenotype (%) [10]: 9%
Total Cell Count [10]: 804
Population Apoptotic (%) [11]: 16%
Population Fragmented Nuclei (%) [11]: 17%
Population Healthy Nuclei (%) [11]: 75%
Population Hoechst High Intensity Objects (%) [11]: 3%
Population Membrane Permeable-Phenotype (%) [11]: 0%
Population Mitochondria Different-Phenotype (%) [11]: 25%
Population Mitotic Cells (%) [11]: 83%
Population Normal (%) [11]: 96%
Population Pyknosed Nuclei (%) [11]: 6%
Population Tubulin-Different-Phenotype (%) [11]: 14%
Total Cell Count [11]: 861
Population Apoptotic (%) [12]: 27%
Population Fragmented Nuclei (%) [12]: 13%
Population Healthy Nuclei (%) [12]: 81%
Population Membrane Permeable-Phenotype (%) [12]: 1%
Population Mitochondria Different-Phenotype (%) [12]: 24%
Population Mitotic Cells (%) [12]: 72%
Population Pyknosed Nuclei (%) [12]: 4%
Population Tubulin-Different-Phenotype (%) [12]: 11%
Total Cell Count [12]: 645
